pEC50, pIC50: −log10 of the molar value. In brackets after ≈: the same amount, converted by molar mass.

In data set [1] the test system is CEM-SS. In words: Cytotoxicity against human CEM-SS cells assessed as cell death after 6 days by MTS assay. Format: cell-based. Conditions: 144 h. The method in brief:
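Dose-response format in CEM-SS cells exposed to compound alone (toxicity control wells) alongside the HIV-1 IIIB cytoprotection plates. Incubation was 6 days and viability was measured by MTS. CC50 is the concentration giving 50% cell death, determined from the dose-response data.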
(In general: Tetrazolium assays rely on reduction of a dye to a coloured formazan, in cell work by metabolically active cells.)

Data set [2] deals with Human immunodeficiency virus 1. In words: Antiviral activity against HIV1 3B infected in human CEM-SS cells assessed as reduction of virus-induced cytopathic effect at 10 uM after 6 days by MTS assay. Format: functional. On the set-up: scale not given: the % may be the effect or the level left. The method in brief:
(§1)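 Single-concentration screen (10 μM) in CEM-SS cells infected with pre-titered HIV-1 IIIB, sized so virus control wells lose 70–95% viability. Incubation was 6 days and read-out was by MTS. Percent CPE reduction was calculated against virus control wells (cells plus virus). Percent viability was calculated against cell-only control wells. Plates included compound toxicity and colorimetric controls, and AZT as positive control.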

A short description of data set [3]: Aqueous solubility of the compound in DPBS. Format: physicochemical. Conditions: buffer.
A short description of data set [4]: Half life in human plasma. Format: ADME, cell-free.
A short description of data set [5]: Half life in mouse plasma. Format: ADME, cell-free.
Data set [6] deals with CEM-SS. In words: Cytotoxicity against human CEM-SS cells assessed as cell viability at 10 uM after 6 days by MTS assay. Format: cell-based. Conditions: 144 h. The method in brief:
as §1

The nature of data set [7]: Half life of the compound in DPBS. Format: physicochemical.
Data set [8] in a line: Plasma protein binding in human. Format: ADME, cell-free.
The target of data set [9] is Human immunodeficiency virus type 1 reverse transcriptase (Human immunodeficiency virus 1, UniProt Q72547). In words: Inhibition of RNase H activity of full length HIV1 reverse transcriptase using RNA-DNA duplex HTS-1 substrate.
Data set [10] concerns Human immunodeficiency virus 1. In words: Antiviral activity against HIV1 3B infected in human CEM-SS cells assessed as reduction of virus-induced cytopathic effect after 6 days by MTS assay. Format: functional, organism-based. Conditions: Human immunodeficiency virus 1, 3B, 144 h.
Data set [11] concerns Human immunodeficiency virus 1. In words: Fold resistance, ratio of EC50 for raltegravir-resistant HIV1 8070-1 expressing integrase G140S/Y143H/Q148H mutant to EC50 for HIV1 expressing wild-type integrase. Format: functional.
Data set [12] is described as follows: Intrinsic clearance in human liver microsomes during phase 1 measured per mg of protein. Format: ADME, Microsome. A general note: Liver microsomes are a subcellular fraction often used to study metabolism.
The nature of data set [13]: Intrinsic clearance in mouse liver microsomes assessed as glucuronidation during phase 2 measured per mg of protein. Format: ADME, Microsome.
A short description of data set [14]: Therapeutic index, ratio of CC50 for human CEM-SS cells to EC50 for HIV1 3B infected in human CEM-SS cells. Format: toxicity, cell-based. Conditions: read-out: Ratio CC50/EC50.
Data set [15] concerns Human immunodeficiency virus 1. In words: Fold resistance, ratio of EC50 for raltegravir-resistant HIV1 8070-2 expressing integrase G140S/Q148H mutant to EC50 for HIV1 expressing wild-type integrase. Format: functional.
The test system of data set [16] is Human immunodeficiency virus 1. In words: Fold resistance, ratio of EC50 for raltegravir-resistant HIV1 1556-1 expressing integrase Y143C mutant to EC50 for HIV1 expressing wild-type integrase. Format: functional.
In data set [17] the test system is Human immunodeficiency virus 1. In words: Fold resistance, ratio of EC50 for raltegravir-resistant HIV1 4736-2 expressing integrase N155H mutant to EC50 for HIV1 expressing wild-type integrase. Format: functional.
Data set [18] is described as follows: Plasma protein binding in mouse. Format: ADME, cell-free.
Data set [19] deals with Human immunodeficiency virus type 1 integrase (Human immunodeficiency virus 1, UniProt Q7ZJM1). In words: Inhibition of HIV1 recombinant integrase expressed in Escherichia coli using [32P]-labeled oligonucleotide as substrate after 60 mins by strand transfer activity assay.
The test system of data set [20] is Human immunodeficiency virus 1. In words: Antiviral activity against HIV1 infected in human P4R5 cells assessed as reduction of virus replication preincubated with cells for 24 hrs followed by viral infection for 48 hrs by 4-methylumbelliferylgalactoside-based MAGI assay. Format: functional, organism-based.

Human immunodeficiency virus type 1 integrase, sequence (Q7ZJM1 whole entry): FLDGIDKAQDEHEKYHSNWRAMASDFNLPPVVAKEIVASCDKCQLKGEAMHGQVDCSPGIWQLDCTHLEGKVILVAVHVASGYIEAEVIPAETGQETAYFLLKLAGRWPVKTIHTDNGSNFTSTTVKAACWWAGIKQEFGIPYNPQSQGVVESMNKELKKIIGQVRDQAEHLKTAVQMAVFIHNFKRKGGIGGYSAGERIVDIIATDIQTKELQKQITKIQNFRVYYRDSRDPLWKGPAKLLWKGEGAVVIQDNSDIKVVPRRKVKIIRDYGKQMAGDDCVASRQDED

The term CC50 denotes the concentration giving 50% cytotoxicity. One may read the solubility as the concentration that dissolves in the medium under given conditions. Usually half-life stands for the time in which the quantity being followed falls by half. As a reminder, the pIC50 is the negative decadic logarithm of the IC50, by convention in mol/L. One may read the pEC50 as the negative decadic logarithm of the EC50, by convention in mol/L. Consider `CCNc1[nH]c(=O)n(O)c(=O)c1C(=O)NCc1cccc(Cl)c1F`, for which the CC50 with CEM-SS [1] worked out at 18000 nM. The Activity (in data set [2]; with CEM-SS [6]) was 100% in each case. Further, the solubility in data set [3] came to 11 µM (≈ 3.92 µg/mL). The t1/2 in [4] and in data set [5] was over 24 h throughout. In data set [7], this compound returned a half-life of over 24 h. Besides, the values for the PPB in [8] and in [18] were 98.4% and 94%, respectively. In addition, the pIC50 in data set [9] is 7.54; in data set [19] it was 7.68. Moreover, the pEC50 was 7.82 in data set [10] and 6.52 in [20]. The “Ratio EC50” value is 6.3 in data set [11], 13 in data set [15], 0.4 in data set [16] and 2.4 in [17]. The results for the CLH in [12] and in data set [13] were under 0.1 µL/min/mg and 1065 µL/min/mg, respectively. The selectivity ratio in data set [14] was 1200.

In the case of `Cc1cn([C@H]2C[C@H](N=[N+]=[N-])[C@@H](CO)O2)c(=O)[nH]c1=O` [ZIDOVUDINE], the “Ratio EC50” value in data set [11] is recorded as 0.9; in [15] it was 0.5; in [16], 1.4; in data set [17], 0.7.

Source of the values: ChEMBL document CHEMBL4477212 (J Med Chem, 2016).
